Scp1 inh: inhibitors of human Scp-1 phosphatase. inhibition, % at 20 µM. AID 493091. Recombinant Scp1, phosphopeptide, malachite green phosphate absorbance. actives 0.88% (n = 340,000). Q9GZU7;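 active = inhibition above about 50% at 20 µM, limit read from the data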;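 note: plate controls were DMSO wells with enzyme for no effect and wells lacking enzyme for full effect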
Target sequence (Q9GZU7 76-261 limits assumed): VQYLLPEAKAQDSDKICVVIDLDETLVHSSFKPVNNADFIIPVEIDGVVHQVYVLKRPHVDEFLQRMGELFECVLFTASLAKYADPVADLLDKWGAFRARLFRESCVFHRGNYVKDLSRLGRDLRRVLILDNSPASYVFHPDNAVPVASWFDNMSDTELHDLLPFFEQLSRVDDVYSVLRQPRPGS
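Incubation: 45 min enzyme reaction at room temperature / System: truncated SCP-1 phosphatase (76-261aa) / Reagent: Phospho 17-mer peptide substrate / Buffer or medium: Acidic Tris acetate buffer with magnesium and detergent / Signal: absorbance at 630 nm / Doses: one concentration, 20 µM, with 1.0% DMSO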
STEP block: inhibitors of human striatal-enriched phosphatase STEP. P54829. recombinant STEP, OMFP fluorogenic substrate, fluorescence. actives 0.25% (n = 360,000). inhibition, % at 20 µM;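 active = inhibition at 20 µM, scaled per plate between control wells, above about 37%, limit read from the data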;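 note: 0% = DMSO with enzyme and substrate and 100% = substrate only without enzyme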
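System: STEP phosphatase, cell-free reaction; Buffer or medium: Bis-Tris pH 6.0 buffer with DTT, detergent; Incubation: 20 min at room temperature, dark; Measured by: fluorescence, 480/540 nm.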
DNMT1 inh: inhibitors of human DNMT1; DNMT1 molecular beacon, Hinp1I cleavage, fluorescence; inhibition (reported as % activation of signal), % at 10 µM; actives 0.83% (n = 360,000); in the data active = inhibition above about 50%
LMPTP inh: blocks human LMPTP phosphatase. AID 651560. actives 0.22% (n = 360,000). inhibition, % at 20 µM. P24666. recombinant LMPTP-A, OMFP fluorogenic substrate, fluorescence intensity;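 active = compounds that cut the enzyme signal by at least half of the control window in the single-dose screen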;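 note: plate controls were DMSO wells with enzyme plus substrate for no effect and substrate without enzyme for full effect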
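Test system: LMPTP-A phosphatase enzyme; input: 0.625 nM LMPTP-A final; reagent: OMFP substrate, 400 µM final; compound dosing: 20 µM single dose, 3% DMSO; incubation: 50 min dark incubation at room temperature; measured by: endpoint fluorescence intensity from OMFP dephosphorylation; measure: % inhibition relative to no-enzyme and uninhibited control wells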
SUMO1 PPI mod: alters human SUMO1 binding to SIM partners. SUMO1 binding to a labelled peptide, TR-FRET, 1 h. AID 602429. inhibition, % at 20 µM. P63165. actives 0.33% (n = 360,000); in the data active = inhibition above about 37%
Target sequence (P63165 whole entry, looked up): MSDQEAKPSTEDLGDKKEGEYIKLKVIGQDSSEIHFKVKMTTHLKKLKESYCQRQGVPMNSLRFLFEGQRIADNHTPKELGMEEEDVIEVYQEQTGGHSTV
* marks the source's active call; other numbers are inactive results; i = inactive; x = not tested or not shown; + = active, no number. Compounds with a hit are over-represented: about 1.7% of the library has one in this group of screens.

SMILES	Scp1 inh	STEP block	DNMT1 inh	LMPTP inh	SUMO1 PPI mod
CCCCn1c(=O)[nH]c2nc3cc(N)ccc3nc2c1=O	-5	-77	54*	-3	-20
CCOC(=O)C1CCCN(C(=O)c2ccccc2SCCOC)C1 (centres undefined)	-4	0	1	-2	-2
COc1ccccc1NC(=O)C(C)OC(=O)C1CC(=O)N(Cc2ccco2)C1 (centres undefined)	x	-1	9	2	3
N#Cc1c(N2CCCC(O)C2)nc(N)c2c(N)nc3c(c12)CC(=O)N3C12CC3CC(CC(C3)C1)C2 (centres undefined)	5	19	84*	49*	56*
C/C(=N\NC(=O)c1ccc(F)cc1)c1ccc(NC(=O)Cc2ccccc2)cc1	-2	0	2	0	0
CCc1nc(SCC(=O)O)c(C#N)c2c1CCCC2	-8	2	6	0	6
COC(=O)c1cc(Nc2cc(C)c3c(O)cccc3n2)cc(C(=O)OC)c1	0	2	-14	43	9
CCOC(=O)c1ccc(NC(=O)c2c(N)n(Cc3ccccc3)c(=O)[nH]c2=O)cc1	-3	0	49	-1	46*
COc1cccc(/C=N/NC(=O)c2cc3c(OC)cccc3[nH]2)c1O	-11	1	5	-1	51*
O=[N+]([O-])c1ccc(Sc2nc3ccccc3o2)c([N+](=O)[O-])c1	-6	5	52*	2	-17
Cc1nnc2c(NCCC(C)C)nc3ccccc3n12	-6	-3	-1	-2	-1
COc1ccc(CC(=O)Nc2cc(F)ccc2F)cc1S(=O)(=O)N1CCOCC1	x	-2	4	-1	1
O=C(N/C=C/c1ccco1)NCc1ccccc1	41	6	61*	4	5
O=S1(=O)CC2SC(=S)N(Cc3ccccc3)C2C1 (centres undefined)	-3	-3	-1	-2	-1
O=C(O)/C(=C\c1ccc(Cl)c([N+](=O)[O-])c1)c1ccc(S(=O)(=O)N2CCCCC2)s1	8	-1	-18	2	9
CCC(C)NC(=O)CSc1nc2cc3c(cc2c(=O)n1Cc1ccco1)OCO3 (centres undefined)	-5	-1	14	-1	42*
CCOC(=O)c1ccc(NC(=O)COc2cc3oc(=O)c(CC(C)O)c(C)c3cc2Cl)cc1 (centres undefined)	25	2	-8	1	11
O=C(NCc1ccccc1)C(c1ccccc1)N(C(=O)c1csnn1)c1ccccc1 (centres undefined)	-1	2	1	0	4
COc1cc(/C=C2\SC(=O)N(c3cccc(Cl)c3)C2=O)cc([N+](=O)[O-])c1O	56*	98*	71*	82*	2
Cc1noc(C)c1S(=O)(=O)Nc1ccc2c(c1)C(=O)N([C@H](C)CO)C[C@H](C)[C@@H](CN(C)C(=O)Nc1ccc3c(c1)OCO3)O2	76*	-3	12	-1	1
N/C(=N\NC(=O)c1ccc(F)cc1)c1cc2ccccc2oc1=O	-1	-1	-1	-1	-9
CC(C(=O)O)N1C(=O)/C(=C/C=C/c2ccco2)SC1=S (centres undefined)	79*	99*	83*	78*	100*
O=C(O)c1cc(Cl)c2c(c1)[C@@H]1C=CC[C@@H]1[C@H](c1ccc(S(=O)(=O)N3CCOCC3)cc1)N2	12	1	13	0	42*
O=C(O)C(O)c1ccco1 (centres undefined)	77*	53*	92*	31	5
CC1(C)CC[C@]2(C(=O)O)CC[C@]3(C)C(=CC[C@@H]4[C@@]5(C)CC[C@H](O)C(C)(C)[C@@H]5CC[C@]43C)[C@@H]2C1	-6	x	29	-14	5
SMILES	Scp1 inh	STEP block	DNMT1 inh	LMPTP inh	SUMO1 PPI mod
COc1ccc(CCn2c(NN)nc3c2c(=O)[nH]c(=O)n3C)cc1	20	28	75*	7	-10
O=C(Nc1ccc2c(c1)C(=O)NC2=O)c1ccc2ncsc2c1	-10	-4	-1	0	42*
Cc1csc2nc3cc(C(N)=O)ccc3c(=O)n12	-8	-3	6	-1	-6
CCN(CC)c1ccc(NC(=O)Cn2ncc3c(C)n(Cc4ccccc4F)c(C)c3c2=O)c(C)c1	-8	4	60*	5	-3
CCOC(=O)c1c(C)[nH]c(C(=O)N/N=C\c2ccccc2O)c1C	-10	1	-3	0	1
Cc1nc(COC(=O)c2cc(O)c3ccccc3c2O)cs1	69*	-4	-12	1	-19

Screening results deposited in PubChem by Sanford-Burnham Center for Chemical Genomics.
